Assay results as given in PubChem BioAssay.
Inconclusive results are not listed.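 How the source made its calls, unless noted: active means growth inhibition above 25% in both replicates, a cutoff set 3 SD above the mean; inconclusive means above 25% in only one replicate; inactive means the rest.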

Tests used:
[1] = S. cerevisiae growth inhibition in permissive medium (OD615), pilot counter-assay for S. cerevisiae lifespan shortening project, permissive growth control (AID 705); settings: OD615, 24 h, at 10 µM, stronger effect = higher value
Procedure, shortened: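 System: engineered DeaD yeast; Medium: permissive raffinose/galactose medium; Compound dosing: 10 µM single dose, 0.25% DMSO; Incubation: 4 h cell pre-growth, 24 h exposure at 30 °C; Technique: OD at 615 nm; Evaluation: growth inhibition from lowered OD615 after 24 h.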

[2] = S. cerevisiae growth inhibition in restrictive medium, OD615, pilot screen, restrictive growth control, yeast lifespan reduction project (AID 706;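 active means growth inhibition above a set limit, 3 SD over mean compound inhibition, in both replicates, cut at about 43% in these data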;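 further: modified DeaD lifespan yeast strain shifted to restrictive glucose medium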); settings: OD615, 48 h, at 10 µM, stronger effect = higher value
Procedure, shortened: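 Material: modified S. cerevisiae; buffer or medium: CSMM-D glucose medium; doses: one concentration, 10 µM final, 0.25% DMSO; incubation: 48 h compound exposure at 30 °C; detection: optical density at 615 nm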

[3] = doxorubicin toxicity protection in MRP-1 cells – H69AR cells, CellTiter-Glo, duplicate, MRP-1 activator project, pilot screen (AID 807;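 active means viability increase at or above a cutoff of the median across tested compounds plus 3 SD, cut at about 8.5% in these data, passing the limit was not always enough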;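 further: compound pretreatment 18-22 h then 72 h combined with doxorubicin; 0% = doxorubicin alone and 100% = vehicle without doxorubicin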); settings: H69AR viability with doxorubicin, CellTiter-Glo luminescence; at 10 µM; stronger effect = higher value
[4] = viability of PTEN-null HCT116 cells – cell-based, HCT116 clonal line, CellTiter-Glo, pilot screen (AID 824;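 active means viability at or below 27.92% in each of two runs, the all-compound median minus 4 SD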;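 further: 0% = 20 µM Hyamine control and 100% = vehicle cell control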); settings: HCT116 PTEN-deleted viability, 60 h, at 10 µM, stronger effect = lower value
[5] = RAM pathway blockade in budding yeast – dse1pr::URA3 reporter, 5-FOA selection, pilot screen (AID 869;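 active means inhibition over a set limit, the all-compound mean plus 3 SD, in both replicate runs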;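 further: 0% = DMSO wells with no growth and 100% = 10 µM 1-NA-PP1 with full growth; RAM network block rescues cells from 5-FOA so hits raise OD615 growth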); settings: S. cerevisiae dse1pr::URA3 5-FOA growth, OD615, 2 d; at 10 µM; stronger effect = higher value; strain carries analog-sensitive mutant Cbk1 kinase
[6] = RAM signaling pathway blockade in yeast – S. cerevisiae, Pdr1DBD-CYC8 efflux-inhibited sensitized strain, primary screen (AID 1298;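 active means RAM network inhibition above 8.4% in each of two replicates, 3 SD over the compound average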;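 further: 0% = DMSO untreated cells without growth and 100% = 10 µM 1-NA-PP1 full growth; higher means more yeast growth rescued from 5-FOA killing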); settings: S. cerevisiae cbk1-as DSE1-URA3 strain, 5-FOA growth OD615, 2 d; at 50 µM; stronger effect = higher value

CCOC(=O)N1CCC(NC(=O)C(CC(C)C)NC(=O)C2CCCCC2)CC1 (stereo not given)
inactive: growth inhibition [1] -6.28% | growth inhibition [2] -1.08% | viability increase [3] -2.08% | viability [4] 100% | inhibition [5] 2.41% | RAM network inhibition [6] 1.8%

Cc1cc(S(=O)(=O)N2CCN(Cc3ccc4c(c3)OCO4)CC2)cc(C)c1N1CCCC1=O
inactive: growth inhibition [1] -10.6% | growth inhibition [2] -19.3% | viability increase [3] -3.13% | viability [4] 53.6% | inhibition [5] -0.21% | RAM network inhibition [6] 0.73%

COc1ccc(C(=O)NC(C)c2nc3ccccc3[nH]2)cc1OC (stereo not given)
inactive: growth inhibition [1] -9.91% | growth inhibition [2] -3.65% | viability increase [3] -1.84% | viability [4] 97.9% | inhibition [5] 2.15% | RAM network inhibition [6] 4.78%

O=C(C1CC1)N1CCc2cc(Br)cc(S(=O)(=O)N3CCCCCC3)c21
inactive: growth inhibition [1] -4% | growth inhibition [2] -6.99% | viability increase [3] -3.17% | viability [4] 82.1% | inhibition [5] 1.66% | RAM network inhibition [6] 5.99%

CCN1C(=S)SC(=O)C1=C1C=C(C)N(CCO)C(C)=C1
inactive: growth inhibition [1] 1.7% | growth inhibition [2] 23.4% | viability increase [3] -2.35% | viability [4] 95.3% | inhibition [5] 1.45% | RAM network inhibition [6] 0.11%

Cc1cccc(N(CC(=O)Nc2c(C)n(C)n(-c3ccccc3)c2=O)S(C)(=O)=O)c1
inactive: growth inhibition [1] -9.29% | growth inhibition [2] -0.62% | viability increase [3] -0.12% | viability [4] 106% | inhibition [5] 1.61% | RAM network inhibition [6] 1.64%

COc1ccc(CNC(=O)CSc2nnnn2-c2ccc(O)cc2)cc1
inactive: growth inhibition [1] -0.35% | growth inhibition [2] -9.08% | viability increase [3] -4.35% | viability [4] 98.6% | inhibition [5] 2.5% | RAM network inhibition [6] 3.74%

C=CCC1(O)C(=O)N2C(=C1C(=O)N1CCOCC1)c1ccccc1CC2(C)C (stereo not given)
inactive: growth inhibition [1] 5.07% | growth inhibition [2] -8.41% | viability increase [3] -2.47% | viability [4] 99.4% | inhibition [5] 0.41% | RAM network inhibition [6] 2.11%

CCOC(=O)N1CCN(C(=O)c2oc3ccc(S(=O)(=O)N4CCOCC4)cc3c2C)CC1
inactive: growth inhibition [1] -6.53% | growth inhibition [2] -12.6% | viability increase [3] -4.64% | viability [4] 99.9% | inhibition [5] 2.71% | RAM network inhibition [6] 4.61%

O=C(c1ccsc1)N1CCN(C(=O)c2cccs2)CC1
inactive: growth inhibition [1] -9.91% | growth inhibition [2] 2.31% | viability increase [3] 1.13% | viability [4] 107% | inhibition [5] 2.04% | RAM network inhibition [6] 0.97%

Cc1csc(NC(=O)NC2(C(F)(F)F)Oc3ccccc3O2)n1
inactive: growth inhibition [1] -6.66% | growth inhibition [2] 0.47% | viability increase [3] -6.08% | viability [4] 84.3% | inhibition [5] 0.995% | RAM network inhibition [6] 5.12%

CC(Oc1ccc(Cl)cc1)C(=O)Nc1nccs1 (stereo not given)
inactive: growth inhibition [1] -5.8% | growth inhibition [2] -5.78% | viability increase [3] -1.86% | viability [4] 87% | inhibition [5] 1.31% | RAM network inhibition [6] 2.7%

CCN(CC)CCN1C(=O)C(=O)/C(=C(/O)c2ccc(C)cc2)C1c1ccncc1 (stereo not given)
inactive: growth inhibition [1] 2.04% | growth inhibition [2] -2.02% | viability increase [3] 0.64% | viability [4] 97.9% | inhibition [5] 0.635% | RAM network inhibition [6] 5.38%

C=CCn1c(C)cc(C(=O)COc2nncc3ccccc23)c1C
inactive: growth inhibition [1] -10.3% | growth inhibition [2] -15% | viability increase [3] -2.37% | viability [4] 74.2% | inhibition [5] 2.32% | RAM network inhibition [6] 0.87%

O=C(NCC1CCCO1)C1CCCCN1S(=O)(=O)c1ccc(F)cc1 (stereo not given)
inactive: growth inhibition [1] -2.19% | growth inhibition [2] -9.73% | viability increase [3] -2.13% | viability [4] 102% | inhibition [5] 0.075% | RAM network inhibition [6] 1.44%

COc1ccc(N2CCN(CCNC(=O)CCNS(=O)(=O)c3cccs3)CC2)cc1
inactive: growth inhibition [1] -5.45% | growth inhibition [2] -5.3% | viability increase [3] -0.82% | viability [4] 96.3% | inhibition [5] 1.71% | RAM network inhibition [6] 2.25%

O=C(Nc1cccc(F)c1)Nc1ccccn1
inactive: growth inhibition [1] -10.9% | growth inhibition [2] -7.43% | viability increase [3] -3.54% | viability [4] 88.1% | inhibition [5] 0.385% | RAM network inhibition [6] -0.16%

NC(=O)CCn1nc(-c2ccccc2)c2ccccc2c1=O
inactive: growth inhibition [1] 6.63% | growth inhibition [2] 13.7% | viability increase [3] -2.48% | viability [4] 96.8% | inhibition [5] 0.31% | RAM network inhibition [6] 0%

O=C(O)CCC(=O)CCC(=O)c1ccc(Cl)cc1
inactive: growth inhibition [1] 8.94% | growth inhibition [2] -2.93% | viability increase [3] -1.69% | viability [4] 94.3% | inhibition [5] -0.55% | RAM network inhibition [6] 5.32%

CCCOc1nc2c(c(=O)n(C)c(=O)n2C)n1Cc1cccc2ccccc12
inactive: growth inhibition [1] -12.5% | growth inhibition [2] -0.875% | viability increase [3] -4.04% | viability [4] 57.7% | inhibition [5] 0.84% | RAM network inhibition [6] 1.64%

CCC(C)NC(=O)c1cn(C)c(=O)c2cc(OC)c(OC)cc12 (stereo not given)
inactive: growth inhibition [1] -6.39% | growth inhibition [2] -12.4% | viability increase [3] -3.24% | viability [4] 99.7% | inhibition [5] 1.1% | RAM network inhibition [6] 5.28%

O=C(CSc1nc(-c2ccncc2)nn1CC(=O)N1CCCCC1)NC1CCCC1
inactive: growth inhibition [1] -4.01% | growth inhibition [2] -16.2% | viability increase [3] -4.19% | viability [4] 88% | inhibition [5] 1.07% | RAM network inhibition [6] -1.59%

CCOC(=O)c1c(NC(=O)OC)sc(C(=O)N(CC)CC)c1C
inactive: growth inhibition [1] -14.6% | growth inhibition [2] -12.4% | viability increase [3] -1.31% | viability [4] 93% | inhibition [5] 1.47% | RAM network inhibition [6] 1.79%

COc1ccc(OC(C)C(=O)Nc2cccc(OC)c2)cc1 (stereo not given)
inactive: growth inhibition [1] -4.58% | growth inhibition [2] -2.9% | viability increase [3] -4.64% | viability [4] 97.9% | inhibition [5] 0.625% | RAM network inhibition [6] -0.52%

Cc1ccc(C(=O)NCCNC(=O)CN2CCCC2)cc1
inactive: growth inhibition [1] -7.48% | growth inhibition [2] 3.55% | viability increase [3] -0.66% | viability [4] 103% | inhibition [5] 2.21% | RAM network inhibition [6] 5.7%

CCC(C)C1C(C#N)=C(N)Oc2n[nH]c(C)c21 (stereo not given)
inactive: growth inhibition [1] -0.17% | growth inhibition [2] 7.77% | viability increase [3] -7.71% | viability [4] 62.9% | inhibition [5] 0.79% | RAM network inhibition [6] 6.1%

CCc1cccc(C)c1NC(=O)CCCC(=O)O
inactive: growth inhibition [1] -0.24% | growth inhibition [2] -1.56% | viability increase [3] -1.29% | viability [4] 102% | inhibition [5] 0.44% | RAM network inhibition [6] -0.21%

Cc1ccc(N=Cc2c(O)n(C)c(=O)n(C)c2=O)nc1
inactive: growth inhibition [1] 5.8% | growth inhibition [2] 16.6% | viability increase [3] 0.03% | viability [4] 99.2% | inhibition [5] 1.89% | RAM network inhibition [6] -0.87%

CCN1CCN(c2cc(C)c3cc(NC(=O)c4ccc5c(c4)OCO5)ccc3n2)CC1
inactive: growth inhibition [1] -12.3% | growth inhibition [2] -7.6% | viability increase [3] -8.06% | viability [4] 47.2% | inhibition [5] -0.365% | RAM network inhibition [6] 3.21%

COc1ccc(C2=[N+]([O-])C(C)(C)N(O)C2(C)C)cc1
inactive: growth inhibition [1] -8.58% | growth inhibition [2] 12.9% | viability increase [3] -1.34% | viability [4] 100% | inhibition [5] 1.38% | RAM network inhibition [6] 0.67%

Cc1c(C(=O)NCc2ccccc2)oc2ccc(S(=O)(=O)N3CCC4(CC3)OCCO4)cc12
inactive: growth inhibition [1] 5.31% | growth inhibition [2] 2.71% | viability increase [3] -4.5% | viability [4] 66.5% | inhibition [5] 3.6% | RAM network inhibition [6] 2.96%

COc1cc(C)c(C(C)C)cc1S(=O)(=O)n1cnc(C)c1
inactive: growth inhibition [1] 0.115% | growth inhibition [2] 6.4% | viability increase [3] -3.58% | viability [4] 37.8% | inhibition [5] 0.425% | RAM network inhibition [6] 4.02%

O=C(CN1C(=O)c2ccccc2S1(=O)=O)N1CCN(c2ccccc2F)CC1
inactive: growth inhibition [1] 0.11% | growth inhibition [2] 5.53% | viability increase [3] -3.37% | viability [4] 101% | inhibition [5] 2.07% | RAM network inhibition [6] 2.92%

Brc1ccc2ncnc(NCc3ccco3)c2c1
inactive: growth inhibition [1] 2.37% | growth inhibition [2] 13% | viability increase [3] -7.68% | viability [4] 35.5% | inhibition [5] 1.71% | RAM network inhibition [6] 4.76%

COc1ccccc1-n1c(SCC(=O)Nc2nnc(C)s2)nc2c(c1=O)SCC2
inactive: growth inhibition [1] -5.29% | growth inhibition [2] 3.71% | viability increase [3] -3.7% | viability [4] 80.6% | inhibition [5] 0.81% | RAM network inhibition [6] 3.59%

Cc1cccc(N(C)C(=O)CCS(=O)(=O)c2cccc3nonc23)c1
inactive: growth inhibition [1] -5.82% | growth inhibition [2] 0.54% | viability increase [3] -4.98% | viability [4] 96.3% | inhibition [5] 1.06% | RAM network inhibition [6] 5.74%

O=C(Nc1ccc(Cl)cc1)N(Cc1cccs1)Cc1cccs1
inactive: growth inhibition [1] -13.9% | growth inhibition [2] -21.5% | viability increase [3] -0.55% | viability [4] 64.9% | inhibition [5] 2.13% | RAM network inhibition [6] 8.73%

COc1ccccc1CNC(=O)CCS(=O)(=O)c1cccs1
inactive: growth inhibition [1] -15.9% | growth inhibition [2] -3.45% | viability increase [3] -3.06% | viability [4] 103% | inhibition [5] 1.43% | RAM network inhibition [6] 0.82%

O=C1c2ccccc2C(=O)N1CSc1nnnn1-c1ccccc1
inactive: growth inhibition [1] -1.45% | growth inhibition [2] 31.4% | viability increase [3] -2.14% | viability [4] 104% | inhibition [5] 2.01% | RAM network inhibition [6] 6.61%

CS(=O)(=O)N(CC(=O)NCc1ccncc1)c1cc(Cl)cc(Cl)c1
inactive: growth inhibition [1] -7.62% | growth inhibition [2] -10.8% | viability increase [3] -2.29% | viability [4] 105% | inhibition [5] 1.33% | RAM network inhibition [6] 0.15%
